Bioassay records as filed in PubChem BioAssay.
Scp-1 inhibitor: Scp-1 (human) phosphatase inhibition; 340,000 compounds, 0.88% hits; inhibition, % at 20 µM; Recombinant Scp1, phosphopeptide, malachite green phosphate absorbance;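 active = inhibition above about 50% at 20 µM, limit read from the data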
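Assay system: SCP-1 catalytic fragment, aa 76-261 | Buffer or medium: Tris acetate buffer pH 5.5 with MgCl2 and Tween-20 | Compound: One concentration, 20 µM, with 1.0% DMSO | Also added: Phospho 17-mer peptide substrate | Signal: Absorbance at 630 nm | Incubation: 45 min enzyme reaction at room temperature | Measure: % inhibition of SCP-1 phosphate liberation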
STEP inh: inhibitors of human striatal-enriched phosphatase STEP; P54829; recombinant STEP, OMFP fluorogenic substrate, fluorescence; inhibition, % at 20 µM; 360,000 compounds, 0.25% hits; AID 588621;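 active = inhibition at 20 µM, scaled per plate between control wells, above about 37%, limit read from the data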
Target sequence (P54829 whole entry, looked up): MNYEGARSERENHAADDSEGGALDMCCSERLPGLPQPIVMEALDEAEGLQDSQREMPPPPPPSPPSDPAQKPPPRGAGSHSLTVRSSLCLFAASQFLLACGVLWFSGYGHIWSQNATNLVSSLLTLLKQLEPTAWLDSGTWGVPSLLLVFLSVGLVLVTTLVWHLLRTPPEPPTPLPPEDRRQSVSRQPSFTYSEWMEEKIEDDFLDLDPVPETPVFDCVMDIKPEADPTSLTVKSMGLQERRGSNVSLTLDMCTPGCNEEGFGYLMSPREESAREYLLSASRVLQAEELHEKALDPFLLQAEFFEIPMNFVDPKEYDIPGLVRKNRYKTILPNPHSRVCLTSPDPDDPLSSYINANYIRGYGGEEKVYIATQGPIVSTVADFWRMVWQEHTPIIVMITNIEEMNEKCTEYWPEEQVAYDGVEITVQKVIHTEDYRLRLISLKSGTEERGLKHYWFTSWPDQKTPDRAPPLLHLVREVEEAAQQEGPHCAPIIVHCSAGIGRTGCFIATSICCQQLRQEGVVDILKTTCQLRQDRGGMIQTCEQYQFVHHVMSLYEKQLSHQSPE
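Measure: Control-normalized % inhibition with plate pattern correction | Test system: STEP phosphatase, cell-free reaction | Medium: pH 6.0 Bis-Tris with DTT and Tween 20 | Technique: Fluorescence, 480/540 nm | Times: Reaction 20 min, ambient temperature | Doses: Single compound dose of 20 µM, 1% DMSO final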
HKDC1 inhibitor: HKDC1 (human) hexokinase inhibition; Q2TB90; recombinant HKDC1, G6PDH/diaphorase resazurin coupled fluorescence; inhibition, % at 20 µM; 340,000 compounds, 0.16% hits; AID 493160;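 active = inhibition above about 35% when tested at 20 µM, limit read from the data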
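Test system: recombinant HKDC1 (HK5) hexokinase enzyme, produced in-house; Amount: enzyme 5 µg/mL final; Buffer or medium: Tris pH 8.0 buffer with MgCl2, Tween-20, BSA, BME; Reagent: glucose and ATP substrates; Doses: 20 µM test compound, 1% DMSO; Incubation: 90 min reaction incubation at room temperature, dark; Detection: resorufin fluorescence at 613 nm.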
SUMO1 PPI mod: modulators of human SUMO1-mediated protein-protein interactions; P63165; SUMO1 binding to a labelled peptide, TR-FRET, 1 h; 360,000 compounds, 0.33% hits; inhibition, % at 20 µM; in the data active = inhibition above about 37%
DNMT1 inh: DNMT1 (human) enzyme inhibition. DNMT1 molecular beacon, Hinp1I cleavage, fluorescence. inhibition (reported as % activation of signal), % at 10 µM. 360,000 compounds, 0.83% hits. AID 588458; in the data active = inhibition above about 50%
LMPTP inh: LMPTP (human) inhibition | P24666 | recombinant LMPTP-A, OMFP fluorogenic substrate, fluorescence intensity | inhibition, % at 20 µM | 360,000 compounds, 0.22% hits;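 active = compounds that cut the enzyme signal by at least half of the control window in the single-dose screen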
Target sequence (P24666 whole entry, looked up): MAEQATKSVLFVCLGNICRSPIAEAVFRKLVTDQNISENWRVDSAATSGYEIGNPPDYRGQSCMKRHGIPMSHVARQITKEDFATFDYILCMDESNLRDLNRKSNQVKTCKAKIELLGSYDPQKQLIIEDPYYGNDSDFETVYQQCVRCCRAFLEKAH
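Test system: LMPTP-A phosphatase enzyme; input: 0.625 nM LMPTP-A final; reagent: OMFP substrate, 400 µM final; compound dosing: 20 µM single dose, 3% DMSO; incubation: 50 min dark incubation at room temperature; measured by: endpoint fluorescence intensity from OMFP dephosphorylation; measure: % inhibition relative to no-enzyme and uninhibited control wells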
Scp1 confirm: Scp-1 (human) inhibition, single-dose confirmed. AID 540281. recombinant SCP-1 catalytic domain, phosphate release, malachite green absorbance. shares compounds with Scp-1 inhibitor. inhibition, % at 20 µM. 2,500 compounds, 61% hits
MG interference: counter-screen for Scp-1 inhibitors: colorimetric interference; shares compounds with Scp-1 inhibitor; Colorimetric interference counterscreen, malachite green absorbance 630 nm; apparent inhibition (interference), % at 20 µM; 2,500 tested, under 10 active; AID 540313;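 also: compounds added after enzyme reaction finished so only phosphate colour detection is probed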
Scp-1 Tm shift: validation of human Scp-1 inhibitors by thermal shift binding. shares compounds with Scp-1 inhibitor. Recombinant SCP1, Sypro Orange thermal shift Tm. thermal shift relative to vanadate control, % at 40 µM. 1,500 compounds, 25% hits;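 active = substances whose mean melting-temperature shift, as a percentage of the reference inhibitor's shift, reaches about 5.3%, limit read from the data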
A number is an active result; – = inactive; · = no result shown. Only some compounds are listed: those with a hit (about 1.8% of all), similar ones and a draw of the others.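 The calls were made as follows, unless noted: active = inhibition of at least 30% at 20 µM; inactive = the rest.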

SMILES	Scp-1 inhibitor	STEP inh	HKDC1 inhibitor	SUMO1 PPI mod	DNMT1 inh	LMPTP inh	Scp1 confirm	MG interference	others
CC(C(=O)NC(C)(C)C)n1c(C(c2ccccc2)c2ccccc2)nc2ccccc21 (centres undefined)	·	·	·	–	·	–	·	·
CCOC(=O)C1=CCN(S(=O)(=O)c2ccc(C)cc2)C1c1ccccc1F (centres undefined)	·	–	·	–	–	–	·	·
Cc1cccc(C)c1NC(=O)CN(C)CC(=O)c1c(N)n(Cc2ccccc2)c(=O)n(C)c1=O	–	–	–	–	–	–	·	·
Cc1cccnc1C(NC(=O)C1CCN(CCCOc2ccccc2)CC1)c1ccc(F)cc1 (centres undefined)	·	–	·	–	–	–	·	·
O=C(C[n+]1cccc2ccccc21)c1ccc([N+](=O)[O-])cc1	–	–	–	–	–	–	·	·
c1ccc2c(c1)nc(N1CCCCCC1)c1ccccc12	112	–	–	–	–	–	97	–	Scp-1 Tm shift=–
C[n+]1cnc(-c2ccccc2)cc1-c1ccccc1	101	–	–	–	–	–	86	–	Scp-1 Tm shift=–
C[n+]1ccccc1C1CCCC/C1=N\NC(N)=S (centres undefined)	112.6	–	–	–	–	–	99.7	–	Scp-1 Tm shift=–
Cc1c(NC(=O)/C(C#N)=C/c2ccc(-c3ccccc3Cl)o2)c(=O)n(-c2ccccc2)n1C	–	–	–	–	–	–	·	·
COc1ccc(CCNc2ccc(C(CC(N)=O)NC(=O)Cc3cccc4ccccc34)cc2[N+](=O)[O-])cc1 (centres undefined)	–	–	–	–	–	–	·	·
COc1ccc(/C=C/C(=O)NC(=S)Nc2cc([N+](=O)[O-])ccc2O)cc1OC	80	62	–	–	–	56	54	–	Scp-1 Tm shift=5.7
COc1ccc(CCNC(=O)c2cc(-c3ccco3)nc3ccccc23)cc1	86.6	·	–	·	·	·	72.7	–	Scp-1 Tm shift=–
CCOCc1cnc(C)nc1NCC(=O)c1c(C)n(C)c2ccc(OC)cc12	51	–	–	–	–	–	–	–
COc1cccc2cc(C(=O)CS(=O)(=O)c3ccc(C)cc3)c(=O)oc12	66	–	–	–	–	–	–	–
CC1CCc2sc(C(=O)N/N=C/c3ccc([N+](=O)[O-])cc3)cc2C1 (centres undefined)	72	–	–	–	–	–	69	–	Scp-1 Tm shift=–
O=C(CCN1C(=O)c2ccccc2C1=O)Nc1ccc(-c2nc3ccccc3o2)cc1	–	–	–	–	–	–	·	·
CCCCn1c(N)c(-c2nc3ccccc3s2)c2c([N+](=O)[O-])nn(C)c(=O)c21	–	–	–	–	–	–	·	·
COC(=O)c1ccsc1NS(=O)(=O)c1ccccc1	–	–	–	–	–	–	·	·
C[C@@H]1CN([C@@H](C)CO)C(=O)Cc2cc(NS(=O)(=O)c3cn(C)cn3)ccc2O[C@@H]1CN(C)C(=O)Nc1ccccc1	88	–	–	–	–	–	62	–	Scp-1 Tm shift=–
CCOC(=O)Cc1csc(NC(=O)Cc2ccc(Br)cc2)n1	54.2	–	–	–	–	–	–	–
O=[N+]([O-])c1ccc2nc(NN=Cc3ccc(O)cc3)sc2c1	–	–	–	–	–	–	·	·
O=C(N=Nc1c(O)[nH]c2ccc([N+](=O)[O-])cc12)c1ccccc1Cl	98.6	72.8	–	–	–	–	70.1	–	Scp-1 Tm shift=15.8
Cc1cccc(NC(=O)CSc2nnc(-c3ccco3)c(-c3ccco3)n2)c1	–	–	–	–	–	–	·	·
COc1ccccc1N1CCN(C(c2cc3ccc(C)cc3[nH]c2=O)c2nnnn2C2CCCC2)CC1 (centres undefined)	–	–	–	–	–	–	·	·
Cc1ccc(S(=O)(=O)N(C)C[C@@H]2Oc3ccc(NS(=O)(=O)c4ccccc4)cc3CC(=O)N([C@@H](C)CO)C[C@H]2C)cc1	50	–	–	–	–	–	–	–
SMILES	Scp-1 inhibitor	STEP inh	HKDC1 inhibitor	SUMO1 PPI mod	DNMT1 inh	LMPTP inh	Scp1 confirm	MG interference	others
COc1cccc(CNC(=O)[C@@H]2CCCN2C(=O)[C@H]2CCCCN2)c1	·	·	·	–	·	–	·	·
Cc1ccc(CNS(=O)(=O)c2ccc(Cl)s2)cc1	·	–	·	–	–	–	·	·
COC(=O)C1CCN(C(=O)COC(=O)CNS(=O)(=O)c2ccc(SC)c([N+](=O)[O-])c2)CC1	74	–	–	–	–	–	43	–	Scp-1 Tm shift=–
CC(C)C(=O)N1CCCC1(C)C(=O)Nc1ccc(F)cc1 (centres undefined)	·	–	·	–	–	–	·	·
Cn1c(=O)c(=O)n(C)c2cc(S(=O)(=O)CCC(=O)NCc3ccccc3)ccc21	71.4	–	–	–	–	–	–	–
CCOc1ccc(OCCCC(=O)N2CCN(S(=O)(=O)c3ccc(Cl)cc3)CC2)cc1	56	–	–	–	–	–	79	–	Scp-1 Tm shift=–
Cc1onc(-c2c(F)cccc2Cl)c1C(=O)NCCN1CCNC1=O	–	–	–	–	–	–	–	–
CCOc1ccc(C(=O)N/N=C/c2cc(Cl)ccc2[N+](=O)[O-])cc1	103	–	–	–	–	–	48	–	Scp-1 Tm shift=–
Cc1sc(NC(=O)Cn2nc(C(F)(F)F)cc2C)c(C(=O)OC(C)C)c1C	63	–	–	–	–	–	–	–
CCc1cccc(NC(=O)C2CCCN2S(=O)(=O)c2ccc3c(c2)n(C)c(=O)c(=O)n3C)c1 (centres undefined)	–	–	–	–	–	–	·	·
O=C(CCN1C(=O)CC1c1ccco1)N1CCOCC1 (centres undefined)	·	–	·	–	–	–	·	·
CC(=O)Nc1ccc(S(=O)(=O)/N=C2/NC(=O)/C(=C\c3ccco3)S2)cc1	52.6	–	–	–	50.6	–	54.1	–	Scp-1 Tm shift=10.3
O=C(Nn1c(COc2ccccc2)nc2ccccc2c1=O)C(Cl)(Cl)Cl	–	–	–	–	–	–	·	·
Cc1cc(OCC(=O)OCC(=O)Nc2cc(S(=O)(=O)N3CCOCC3)ccc2Cl)ccc1Cl	–	–	–	–	–	–	·	·
COC(=O)c1cc(Nc2cc(C)c3c(O)cccc3n2)cc(C(=O)OC)c1	–	–	–	–	–	–	·	·
Cc1ccc(NC(=O)c2cc(-c3ccc(C)o3)nc3ccccc23)cc1	–	–	–	–	–	–	·	·
COc1ccccc1CNC(=O)CN(C)S(=O)(=O)c1ccc2c(c1)n(C)c(=O)c(=O)n2C	–	–	–	–	–	–	–	–
